We go through 3 compounds from ChEMBL document CHEMBL4033799, “Stable and Long-Lasting, Novel Bicyclic Peptide Plasma Kallikrein Inhibitors for the Treatment of Diabetic Macular Edema” (J Med Chem, 2018).

Data set [1] has as its target Plasma kallikrein (Rattus norvegicus, UniProt P14272). As to the kind of experiment: Inhibition of recombinant Sprague-Dawley rat plasma kallikrein using fluorogenic H-Pro-Phe-Arg-AMC peptide as substrate preincubated for 15 mins followed by substrate addition measured by fluorescence-based assay. To be noted: read-out: Ki(app).
The test system of data set [2] is Plasma. As to the kind of experiment: Drug metabolism in rat plasma assessed as (5R,8S,11S,14S,17S,20S,23R)-29-[[(2R)-2-acetamido-3-hydroxy-3-oxo-propyl]sulfanylmethyl]-5-amino-14-(3-amino-3-oxo-propyl)-17-(carboxymethyl)-11-(1H-imidazol-5-ylmethyl)-8,20-diisobutyl-6,9,12,15,18,21-hexaoxo-3,25-dithia-7,10,13,16,19,22-hexazabicyclo[25.3.1]hentriaconta-1(31),27,29-triene-23-carboxylic acid metabolite formation at 50 uM after 18 hrs by MALDI-TOF analysis. Type of data set: ADME, cell-free. The gist of the method:
(§1)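 Peptide from a 1 mM DMSO stock was diluted to 50 μM in citrated mouse, rat or human plasma and incubated at 37 °C for up to 2 days. Samples taken at time points were quenched in 1:1 acetonitrile/methanol and centrifuged. The supernatant was mixed with ammonium bicarbonate in acetonitrile/water, and parent peptide and metabolites were detected by MALDI-TOF.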

Data set [3] is described as follows: Half life in rat plasma at 4 uM measured up to 24 hrs by LC-MS/MS analysis. It counts as ADME, cell-free. An outline of the steps: (§2)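 Peptide from a 0.16 mM DMSO stock was added to human, rat or mouse plasma (final 4 μM) or to homogenized human vitreous (final 1 μM), with internal standard. Samples were incubated at 37 °C for up to 24 h and extracted with water/acetonitrile/methanol 1:3:3.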

Data set [4] has as its system Plasma. Kind of data set: Drug metabolism in human plasma assessed as deltaLeu6 metabolite formation at 50 uM after 18 hrs by MALDI-TOF analysis. It counts as ADME, cell-free. The gist of the method: as §1
The test system of data set [5] is Plasma. Kind of data set: Drug metabolism in human plasma assessed as deltaH7Q6 metabolite formation at 50 uM after 18 hrs by MALDI-TOF analysis. Type of data set: ADME, cell-free. The gist of the method:
as §1

A short description of data set [6]: Inhibition of rabbit plasma kallikrein using fluorogenic H-Pro-Phe-Arg-AMC peptide as substrate preincubated for 15 mins followed by substrate addition measured by fluorescence-based assay. Also on record: species or system Oryctolagus cuniculus. The settings on record: read-out: Ki(app). An outline of the steps:
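Assays ran at 25 °C in 50 mM Tris-HCl, 250 mM NaCl, 1.5 μM BSA, pH 7.5. PKal (nominal 1–2 nM) was preincubated 15 min with serially diluted peptide. […] Human PKal was purified from plasma; rat PKal was made in-house or bought; other species were purified in-house from kaolin-activated plasma.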

A short description of data set [7]: Plasma clearance in Sprague-Dawley rat at 10 mg/kg, iv administered as infusion over 1 hr measured up to 240 mins post dose by LC-MS/MS analysis. It counts as ADME, organism-based. An outline of the steps:
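Groups of 2 male Sprague-Dawley rats; 10 mg/kg infused into the jugular vein over 1 h. Serial blood drawn via tail-vein cannulae at 5–240 min into EDTA tubes and processed to plasma. Plasma assayed by LC-MS/MS against a 16–4000 ng/mL calibration line in control rat plasma.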

A further data set deals with (UniProt A0A8D1M4K5). As to the kind of experiment: Inhibition of pig plasma kallikrein using fluorogenic H-Pro-Phe-Arg-AMC peptide as substrate preincubated for 15 mins followed by substrate addition measured by fluorescence-based assay. Also noted: species or system Sus scrofa. To be noted: read-out: Ki(app).
Data set [8] in a line: Half life in human plasma at 4 uM measured up to 24 hrs by LC-MS/MS analysis. It counts as ADME, cell-free. The gist of the method:
as §2

Data set [9] in a line: Half life in mouse plasma at 4 uM measured up to 24 hrs by LC-MS/MS analysis. It counts as ADME, cell-free. The gist of the method: as §2
Data set [10] deals with Plasma. As to the kind of experiment: Drug metabolism in rat plasma assessed as (5R,8S,11S,14S,17S,20S,23R)-29-[[(2R)-2-acetamido-3-[[(1S)-2-hydroxy-1-(hydroxymethyl)-2-oxo-ethyl]amino]-3-oxo-propyl]sulfanylmethyl]-5-amino-14-(3-amino-3-oxo-propyl)-17-(carboxymethyl)-11-(1H-imidazol-5-ylmethyl)-8,20-diisobutyl-6,9,12,15,18,21-hexaoxo-3,25-dithia-7,10,13,16,19,22-hexazabicyclo[25.3.1]hentriaconta-1(31),27,29-triene-23-carboxylic acid metabolite formation at 50 uM after 18 hrs by MALDI-TOF analysis. Type of data set: ADME, cell-free. The gist of the method: as §1

Data set [11] concerns the target Plasma kallikrein (Homo sapiens, UniProt P03952). As to the kind of experiment: Inhibition of human plasma kallikrein using fluorogenic H-Pro-Phe-Arg-AMC peptide as substrate preincubated for 15 mins followed by substrate addition measured by fluorescence-based assay. The settings on record: read-out: Ki(app).
Data set [12] relates to Plasma. Kind of data set: Drug metabolism in rat plasma assessed as (5R,8S,11S,14S,17S,20S,23R)-29-[[(2R)-2-acetamido-3-[[(1S)-1-(hydroxymethyl)-2-[[(1S)-2-[(2S)-2-[[(1S)-2-hydroxy-1-methyl-2-oxo-ethyl]carbamoyl]pyrrolidin-1-yl]-1-(1H-indol-3-ylmethyl)-2-oxo-ethyl]amino]-2-oxo-ethyl]amino]-3-oxo-propyl]sulfanylmethyl]-5-amino-14-(3-amino-3-oxo-propyl)-17-(carboxymethyl)-11-(1H-imidazol-5-ylmethyl)-8,20-diisobutyl-6,9,12,15,18,21-hexaoxo-3,25-dithia-7,10,13,16,19,22-hexazabicyclo[25.3.1]hentriaconta-1(31),27,29-triene-23-carboxylic acid metabolite formation at 50 uM after 18 hrs by MALDI-TOF analysis. It counts as ADME, cell-free. The gist of the method: as §1

Data set [13] is described as follows: Half life in human vitreous humor at 1 uM measured up to 24 hrs by LC-MS/MS analysis. It counts as ADME, tissue-based. An outline of the steps:
as §2

For data set [14], the system named is Plasma. As to the kind of experiment: Drug metabolism in human plasma assessed as deltaL6H7Q6 metabolite formation at 50 uM after 18 hrs by MALDI-TOF analysis. Type of data set: ADME, cell-free. An outline of the steps:
as §1

Data set [15] relates to Rattus norvegicus. Kind of data set: Antiinflammatory activity in Sprague-Dawley rat assessed as inhibition carrageenan-induced paw edema at 5 mg/kg, ip pretreated for 15 mins followed by carrageenan challenge measured at 2 hrs post carrageenan challenge. The settings on record: read-out: INH.
The subject of data set [16] is Rattus norvegicus. As to the kind of experiment: Antiinflammatory activity in Sprague-Dawley rat assessed as inhibition carrageenan-induced paw edema at 5 mg/kg, ip pretreated for 15 mins followed by carrageenan challenge measured at 4 hrs post carrageenan challenge. Type of data set: functional. An outline of the steps: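 Male Sprague-Dawley rats got an IP pretreatment 15 min before a subplantar carrageenan injection. Paw volume was recorded at 1, 2, 4 and 6 h after carrageenan. Percent inhibition of paw edema was calculated against a vehicle-treated group.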
(In the carrageenan paw model, swelling and tenderness develop within hours.)

Data set [17] concerns Rattus norvegicus. As to the kind of experiment: Antiinflammatory activity in Sprague-Dawley rat assessed as inhibition carrageenan-induced paw edema at 5 mg/kg, ip pretreated for 15 mins followed by carrageenan challenge measured at 6 hrs post carrageenan challenge. Type of data set: functional. An outline of the steps: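 Male Sprague-Dawley rats received peptide IP (30, 10 or 3 mg/kg), or indomethacin IP at 5 mg/kg, 15 min before subplantar carrageenan. Paw volume was followed over time against a vehicle group.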

Data set [18] relates to Rattus norvegicus. As to the kind of experiment: Antiinflammatory activity in Sprague-Dawley rat assessed as inhibition carrageenan-induced paw edema at 5 mg/kg, ip pretreated for 30 mins followed by carrageenan challenge measured up to 8 hrs post carrageenan challenge. Type of data set: functional.
Data set [19] deals with Rattus norvegicus. As to the kind of experiment: Antiinflammatory activity in Sprague-Dawley rat assessed as inhibition carrageenan-induced paw edema at 5 mg/kg, ip pretreated for 15 mins followed by carrageenan challenge measured at 1 hr post carrageenan challenge. To be noted: read-out: INH.
Data set [20] concerns Plasma. As to the kind of experiment: Anti-coagulating activity in human plasma assessed as increase in coagulation time at 14 uM by aPTT assay relative to control. Type of data set: functional.
For a further data set, the target named is Coagulation factor XI (Homo sapiens, UniProt P03951). Kind of data set: Inhibition of factor 11a (unknown origin).
Coagulation factor XI, sequence (P03951 19-387 limits assumed): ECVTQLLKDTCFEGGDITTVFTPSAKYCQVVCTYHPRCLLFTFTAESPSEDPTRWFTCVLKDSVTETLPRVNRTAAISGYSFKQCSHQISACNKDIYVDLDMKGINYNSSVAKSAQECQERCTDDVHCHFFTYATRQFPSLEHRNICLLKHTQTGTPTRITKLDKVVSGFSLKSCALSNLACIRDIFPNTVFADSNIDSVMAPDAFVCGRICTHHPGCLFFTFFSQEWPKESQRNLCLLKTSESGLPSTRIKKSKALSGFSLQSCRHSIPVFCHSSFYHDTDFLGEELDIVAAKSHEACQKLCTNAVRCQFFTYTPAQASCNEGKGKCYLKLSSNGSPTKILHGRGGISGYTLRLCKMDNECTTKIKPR
Coagulation factor XI, sequence (P03951 388-625 limits assumed): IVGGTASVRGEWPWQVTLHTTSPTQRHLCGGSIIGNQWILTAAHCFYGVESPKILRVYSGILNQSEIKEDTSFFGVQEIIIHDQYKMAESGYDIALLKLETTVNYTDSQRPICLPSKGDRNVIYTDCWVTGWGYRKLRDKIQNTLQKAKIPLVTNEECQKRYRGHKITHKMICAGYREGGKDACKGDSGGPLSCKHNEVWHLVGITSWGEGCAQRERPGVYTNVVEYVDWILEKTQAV

*1 amine or outer side, *2 acyl side, *3 side chain or, on linkers, in order; H or OH if unused. Where a SMILES comes first, the peptide text is derived from it. Bridges are numbered along the chain shown (N, C = ends). TBMB = c1c(C[*:1])cc(C[*:3])cc1C[*:2] Bounds are passed on as bounds.

Plasma kallikrein (Rattus norvegicus, UniProt P14272), sequence (P14272 20-390 limits assumed): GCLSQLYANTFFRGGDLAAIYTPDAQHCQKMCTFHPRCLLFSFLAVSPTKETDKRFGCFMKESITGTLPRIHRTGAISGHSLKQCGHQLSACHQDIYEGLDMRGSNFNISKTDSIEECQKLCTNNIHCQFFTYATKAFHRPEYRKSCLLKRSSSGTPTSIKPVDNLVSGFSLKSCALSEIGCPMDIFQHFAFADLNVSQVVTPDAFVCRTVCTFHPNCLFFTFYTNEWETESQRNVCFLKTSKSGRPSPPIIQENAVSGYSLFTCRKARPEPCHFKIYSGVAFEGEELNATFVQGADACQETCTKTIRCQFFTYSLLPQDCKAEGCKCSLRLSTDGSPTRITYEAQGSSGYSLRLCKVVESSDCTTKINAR
Plasma kallikrein (Rattus norvegicus, UniProt P14272), sequence (P14272 391-638 limits assumed): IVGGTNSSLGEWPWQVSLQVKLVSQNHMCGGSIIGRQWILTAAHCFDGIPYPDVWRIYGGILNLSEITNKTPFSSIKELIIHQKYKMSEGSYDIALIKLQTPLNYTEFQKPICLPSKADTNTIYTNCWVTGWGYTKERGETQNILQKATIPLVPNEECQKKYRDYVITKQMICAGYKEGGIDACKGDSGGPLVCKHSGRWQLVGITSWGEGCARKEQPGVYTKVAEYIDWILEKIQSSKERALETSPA
Plasma kallikrein (Homo sapiens, UniProt P03952), sequence (P03952 20-390 limits assumed): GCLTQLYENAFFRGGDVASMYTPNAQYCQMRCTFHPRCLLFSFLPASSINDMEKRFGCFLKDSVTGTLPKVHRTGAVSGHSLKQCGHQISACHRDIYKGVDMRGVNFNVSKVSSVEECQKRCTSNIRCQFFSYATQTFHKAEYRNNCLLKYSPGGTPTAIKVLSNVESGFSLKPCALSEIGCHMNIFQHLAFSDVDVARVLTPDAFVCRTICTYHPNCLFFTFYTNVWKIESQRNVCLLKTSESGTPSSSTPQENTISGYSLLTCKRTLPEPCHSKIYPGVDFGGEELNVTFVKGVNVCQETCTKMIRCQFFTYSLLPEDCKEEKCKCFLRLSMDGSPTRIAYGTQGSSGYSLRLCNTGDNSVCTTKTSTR
Plasma kallikrein (Homo sapiens, UniProt P03952), sequence (P03952 391-638 limits assumed): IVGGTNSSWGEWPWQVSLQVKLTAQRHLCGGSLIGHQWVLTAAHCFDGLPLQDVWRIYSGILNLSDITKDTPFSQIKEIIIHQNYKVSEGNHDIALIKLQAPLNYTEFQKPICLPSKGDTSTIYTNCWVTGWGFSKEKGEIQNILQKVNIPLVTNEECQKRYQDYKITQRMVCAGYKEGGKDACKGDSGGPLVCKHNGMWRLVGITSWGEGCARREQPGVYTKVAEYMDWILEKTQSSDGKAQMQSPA

As to `CC(=O)N[C@H]1CSCc2cc3cc(c2)CSC[C@H](NC(=O)[C@H](CCCNC(=N)N)NC(=O)[C@H](C)NC(=O)[C@@H]2CCCN2C(=O)[C@H](Cc2c[nH]c4ccccc24)NC(=O)[C@H](CO)NC1=O)C(=O)N[C@@H](CC(C)C)C(=O)N[C@@H](Cc1cnc[nH]1)C(=O)N[C@@H](CCC(N)=O)C(=O)N[C@@H](CC(=O)O)C(=O)N[C@@H](CC(C)C)C(=O)N[C@H](C(=O)O)CSC3` (Ac-CSWPARCLHQDLC-OH; linker 1-7-13 via TBMB), the Ki at Plasma kallikrein [1] was 2 nM; in data set [6], 10 nM; on (UniProt A0A8D1M4K5) it was 3.6 nM; at Plasma kallikrein [11] it was 0.15 nM. Moreover, the Drug metabolism result in the data set with Plasma [2], with Plasma [4], with Plasma [5], in the data set with Plasma [10], in the data set on Plasma [12] and in the data set with Plasma [14] was “Metabolite_Detected” throughout. The half-life (commonly how long it takes for the measured level to halve) at 4 µM was 2.8 h in data set [3], 7 h in [8] and 1.5 h in data set [9]. In addition, the clearance (in general, the volume of plasma or blood freed of the substance per unit of time) in [7] came to 156 mL/min/kg. The compound also showed a half-life at 1 µM in data set [13] above 24 h.
Turning to `COc1ccc2c(c1)c(CC(=O)O)c(C)n2C(=O)c1ccc(Cl)cc1` [INDOMETHACIN], the inhibition in vivo at 5 mg/kg in the data set on Rattus norvegicus [15] turned out to be 56%; in the data set on Rattus norvegicus [16] it was 54%; in the data set on Rattus norvegicus [17] it was 48%; in the data set on Rattus norvegicus [18] it was 47.2%; in the data set on Rattus norvegicus [19], 79%.
For `Cc1cc(Oc2nc(Oc3cccc(C(=N)N)c3)c(F)c(NC(C)CCc3ccccc3)c2F)c(C(=O)O)cc1N(C)C` (configuration not stated), the “fold change (FC)” value in the data set with Plasma [20] was 2. For the same compound, the Ki at Coagulation factor XI worked out at 1000 nM.
